Data from ChEMBL document CHEMBL1132183 (J Med Chem, 1999).

Experiments:
[1] = molecular target: T1, Adrenergic receptor alpha-2 (Rattus norvegicus, UniProt P22086+P19328+P22909); experiment: Displacement of [3H]rauwolscine from rat brain Alpha-2 adrenergic receptor
T1 sequence (P22086 whole entry): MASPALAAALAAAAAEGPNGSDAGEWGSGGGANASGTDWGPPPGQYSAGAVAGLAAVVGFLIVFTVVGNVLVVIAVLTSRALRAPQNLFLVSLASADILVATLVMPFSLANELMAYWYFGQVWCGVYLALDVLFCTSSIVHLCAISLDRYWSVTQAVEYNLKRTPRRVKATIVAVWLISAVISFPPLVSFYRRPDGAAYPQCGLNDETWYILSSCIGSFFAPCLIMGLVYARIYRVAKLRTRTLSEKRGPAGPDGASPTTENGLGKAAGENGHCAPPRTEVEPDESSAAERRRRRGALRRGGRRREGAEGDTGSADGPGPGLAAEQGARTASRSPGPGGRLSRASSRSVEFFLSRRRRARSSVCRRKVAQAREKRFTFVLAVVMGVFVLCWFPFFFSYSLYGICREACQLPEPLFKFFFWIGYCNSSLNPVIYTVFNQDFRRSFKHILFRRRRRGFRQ
T1 sequence (P19328 whole entry): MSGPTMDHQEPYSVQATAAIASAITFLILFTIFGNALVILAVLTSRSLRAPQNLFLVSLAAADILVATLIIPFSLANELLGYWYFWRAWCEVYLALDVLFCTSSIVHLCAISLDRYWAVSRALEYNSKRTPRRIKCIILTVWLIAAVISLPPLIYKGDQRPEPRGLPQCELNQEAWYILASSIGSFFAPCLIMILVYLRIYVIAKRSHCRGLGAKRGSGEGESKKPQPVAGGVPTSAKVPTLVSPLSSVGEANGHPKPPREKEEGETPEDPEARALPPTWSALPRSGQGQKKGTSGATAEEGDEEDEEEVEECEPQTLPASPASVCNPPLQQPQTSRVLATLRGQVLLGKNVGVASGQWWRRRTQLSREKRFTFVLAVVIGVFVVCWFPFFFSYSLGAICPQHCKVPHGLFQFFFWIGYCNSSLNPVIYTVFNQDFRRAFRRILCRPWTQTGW
T1 sequence (P22909 whole entry): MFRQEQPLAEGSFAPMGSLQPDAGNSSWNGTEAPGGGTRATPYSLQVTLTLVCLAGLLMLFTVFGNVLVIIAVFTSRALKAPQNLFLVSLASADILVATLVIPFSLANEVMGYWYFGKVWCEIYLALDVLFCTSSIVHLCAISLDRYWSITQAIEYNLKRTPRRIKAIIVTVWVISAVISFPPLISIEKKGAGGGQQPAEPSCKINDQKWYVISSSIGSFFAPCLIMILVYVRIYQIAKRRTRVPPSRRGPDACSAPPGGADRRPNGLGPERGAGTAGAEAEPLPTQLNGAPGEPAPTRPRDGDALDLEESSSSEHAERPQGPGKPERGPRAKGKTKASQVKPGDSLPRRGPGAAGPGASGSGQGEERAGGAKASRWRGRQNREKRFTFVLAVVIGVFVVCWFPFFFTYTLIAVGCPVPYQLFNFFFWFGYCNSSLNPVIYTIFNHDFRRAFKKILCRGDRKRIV
Summary of the method: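 Rat cerebral cortex membranes (male Sprague–Dawley) were washed in Tris-HCl pH 7.4 and resuspended with 10 μM pargiline and 0.1% ascorbic acid. They were incubated 30 min at 25 °C with 0.5–1.5 nM [3H]rauwolscine. Nonspecific binding was taken with 10 μM phentolamine. Filtration and scintillation counting followed, and Ki was obtained by Cheng–Prusoff.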

[2] = molecular target: D(2) dopamine receptor (Rattus norvegicus, UniProt P61169); experiment: Displacement of [3H]spiperone from rat brain Dopamine receptor D2
Summary of the method: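 Striata from male Sprague–Dawley rats homogenized in Tris-HCl pH 7.4. Buffer held 10 μM pargiline, 0.1% ascorbic acid, 120 mM NaCl, 5 mM KCl, 2 mM CaCl2, 1 mM MgCl2. Incubated with 0.2–0.6 nM [3H]spiperone for 15 min at 37 °C. Nonspecific binding defined with 1 μM (+)-butaclamol. Filtration, scintillation counting. Ki by Cheng–Prusoff.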

[3] = molecular target: T2, 5-hydroxytryptamine receptor 1A (Homo sapiens, UniProt P08908); experiment: Displacement of [3H]8-hydroxy-2-(di-n-propylamino)tetralin from human 5-hydroxytryptamine 1A receptor
T2 sequence (P08908 whole entry): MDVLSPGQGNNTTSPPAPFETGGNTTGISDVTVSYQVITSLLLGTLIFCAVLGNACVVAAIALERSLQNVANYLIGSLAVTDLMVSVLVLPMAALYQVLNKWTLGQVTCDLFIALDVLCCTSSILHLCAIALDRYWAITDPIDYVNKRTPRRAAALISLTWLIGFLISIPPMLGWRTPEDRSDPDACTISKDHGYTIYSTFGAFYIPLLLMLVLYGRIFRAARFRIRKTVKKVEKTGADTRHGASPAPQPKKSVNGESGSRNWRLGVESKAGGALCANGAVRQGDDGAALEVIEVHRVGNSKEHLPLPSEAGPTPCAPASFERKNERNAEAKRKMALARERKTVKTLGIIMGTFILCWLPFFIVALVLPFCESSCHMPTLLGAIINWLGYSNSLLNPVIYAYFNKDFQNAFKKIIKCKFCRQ
Summary of the method: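 Membranes of HeLa cells stably transfected with human 5-HT1A (genomic clone G-21), in 50 mM Tris-HCl pH 7.4, 2.5 mM MgCl2, 10 μM pargiline. […] Nonspecific binding defined with 10 μM 5-HT. Filtration, scintillation counting. Ki by Cheng–Prusoff; 2–3 experiments in triplicate.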

[4] = molecular target: T3, Alpha-1A adrenergic receptor (Rattus norvegicus) (UniProt P43140); experiment: Antagonist activity against Alpha-1A adrenergic receptor (-)-noradrenaline-induced contraction of rat prostatic vas deferens; format: functional, tissue-based
T3 sequence (whole entry): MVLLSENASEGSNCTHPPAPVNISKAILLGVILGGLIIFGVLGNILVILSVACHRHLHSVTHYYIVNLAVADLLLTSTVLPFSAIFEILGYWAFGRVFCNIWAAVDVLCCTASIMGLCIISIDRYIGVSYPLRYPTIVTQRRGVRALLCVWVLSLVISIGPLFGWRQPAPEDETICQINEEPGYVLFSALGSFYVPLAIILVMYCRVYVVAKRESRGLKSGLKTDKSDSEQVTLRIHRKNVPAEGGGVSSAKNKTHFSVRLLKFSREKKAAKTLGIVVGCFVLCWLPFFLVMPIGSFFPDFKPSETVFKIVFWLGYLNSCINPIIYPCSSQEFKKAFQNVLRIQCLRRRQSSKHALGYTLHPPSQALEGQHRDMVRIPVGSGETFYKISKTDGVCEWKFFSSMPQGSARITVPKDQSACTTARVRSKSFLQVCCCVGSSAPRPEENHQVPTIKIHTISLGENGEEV
Summary of the method: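 Isolated rat prostatic vas deferens with 0.01 μM desipramine in the bath. Isotonic cumulative (–)-noradrenaline curves were run at 30-min intervals: first discarded, second as control, then antagonist equilibrated 30 min before a new curve. pKb by Arunlakshana–Schild from dose ratios of EC50, at 2–3 antagonist concentrations, each tested four times.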

D(2) dopamine receptor, sequence (P61169 whole entry): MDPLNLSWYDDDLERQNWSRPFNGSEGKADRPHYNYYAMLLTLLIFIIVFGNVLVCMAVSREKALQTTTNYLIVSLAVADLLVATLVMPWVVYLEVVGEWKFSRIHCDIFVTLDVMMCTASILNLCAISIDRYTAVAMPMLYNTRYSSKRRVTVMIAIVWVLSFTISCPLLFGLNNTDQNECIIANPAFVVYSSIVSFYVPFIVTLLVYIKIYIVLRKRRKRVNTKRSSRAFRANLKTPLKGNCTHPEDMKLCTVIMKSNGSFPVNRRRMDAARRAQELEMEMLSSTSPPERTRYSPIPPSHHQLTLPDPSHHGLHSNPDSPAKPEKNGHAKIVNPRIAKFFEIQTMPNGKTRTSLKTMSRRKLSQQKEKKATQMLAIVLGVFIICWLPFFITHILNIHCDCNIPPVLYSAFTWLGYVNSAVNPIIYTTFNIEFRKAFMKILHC

SMILES | Log Ki [1] | Ki [2] [nM] | Ki [3] [nM] | pKb [4]
O[C@H]1[C@@H](NC[C@H]2COc3ccccc3O2)CC[C@@H]1Oc1ccccc1 | -6.23 | 2400 | 0.832 | 5.65
O[C@H]1[C@@H](NC[C@@H]2COc3ccccc3O2)CC[C@@H]1Oc1ccccc1 | -6.21 | 1120 | 3.72 | < 5
O[C@@H]1[C@H](NC[C@H]2COc3ccccc3O2)CC[C@H]1Oc1ccccc1 | -6.05 | 2400 | 5.5 | 6.55
O[C@@H]1[C@H](NC[C@@H]2COc3ccccc3O2)CC[C@H]1Oc1ccccc1 | -6.27 | 6170 | 22.4 | 6.1
